{"data": "Assay results gathered from unrelated publications", "target": "Serine/threonine-protein kinase DCLK3 (DCLK3, Homo sapiens, UniProt Q9C098)", "One construct used (Q9C098 1-648)": "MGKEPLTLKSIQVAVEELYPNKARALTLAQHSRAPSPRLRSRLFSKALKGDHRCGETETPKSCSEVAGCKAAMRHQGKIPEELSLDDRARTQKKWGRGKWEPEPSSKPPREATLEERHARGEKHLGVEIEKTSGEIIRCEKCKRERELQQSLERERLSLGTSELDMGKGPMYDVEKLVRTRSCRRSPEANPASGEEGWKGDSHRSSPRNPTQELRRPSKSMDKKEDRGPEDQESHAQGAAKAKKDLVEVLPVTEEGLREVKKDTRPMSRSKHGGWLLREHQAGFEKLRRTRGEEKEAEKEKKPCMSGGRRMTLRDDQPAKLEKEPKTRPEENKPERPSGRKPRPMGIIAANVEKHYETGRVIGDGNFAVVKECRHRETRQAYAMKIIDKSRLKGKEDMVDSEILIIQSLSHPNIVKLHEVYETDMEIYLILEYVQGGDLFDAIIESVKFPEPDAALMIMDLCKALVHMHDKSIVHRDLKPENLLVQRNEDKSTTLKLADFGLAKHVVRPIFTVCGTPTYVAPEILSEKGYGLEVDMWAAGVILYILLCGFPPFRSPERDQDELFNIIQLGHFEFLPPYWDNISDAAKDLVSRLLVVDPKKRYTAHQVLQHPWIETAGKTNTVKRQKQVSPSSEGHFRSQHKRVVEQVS", "note": "Compare with care: the assays were run in different laboratories."}
{"Compound": "N[C@H]1CCN(c2nccc(-c3cnn4ncccc34)n2)C1", "test": "binding", "setting": "1 µM", "remaining binding [%]": 100}
{"Compound": "CCN1CCN(Cc2ccc(C(=O)Nc3ccc(C)c(Oc4ccc5c(c4)CC(=O)N5)c3)cc2C(F)(F)F)CC1", "test": "binding, competition with immobilised ligand", "setting": "1 µM", "remaining binding [%]": 100}
{"Compound": "O=C(Nc1c[nH]nc1C(=O)NC1CCNCC1)c1cc(F)cc(F)c1", "test": "binding, competition with immobilised ligand", "setting": "1 µM", "remaining binding [%]": 93}
{"Compound": "c1cnn2ncc(-c3ccnc(N4CCC45COC5)n3)c2c1", "test": "binding", "setting": "1 µM", "remaining binding [%]": 100}
{"Compound": "CNC(=O)[C@@H]1CC[C@@H](n2c(-c3ccc4cnccc4c3)nc3ccc(C(=O)NCc4cccc(C(N)=O)c4)cc32)C1", "test": "binding, competition with immobilised ligand", "setting": "1 µM", "remaining binding [%]": 100}
{"Compound": "C[C@@H](c1ccc(-n2cnc3c(N)ncnc32)cc1)N1CCc2nn(C)c(Cc3ccccc3)c2C1=O", "test": "binding, competition with immobilised ligand", "setting": "0.1 µM", "remaining binding [%]": 85}
{"Compound": "CN(C)c1nccc(-c2cnc3ncccn23)n1", "test": "binding", "setting": "1 µM", "remaining binding [%]": 76}
{"Compound": "CNC(=O)c1ccc(Nc2ncc(C(F)(F)F)c(NCc3nccnc3N(C)S(C)(=O)=O)n2)cc1", "test": "cell-free assay, competition with immobilised ligand", "setting": "0.1 µM", "remaining binding [%]": 67}
{"Compound": "O=C(c1ccc(Nc2nccc(-c3cc4ccccc4s3)n2)cc1)N1CCC(N2CCCC2)CC1", "test": "binding, competition with immobilised ligand", "setting": "1 µM", "remaining binding [%]": 45}
{"Compound": "CCCCN(CCCC)C(=O)CN1C[C@@H](c2cc(OC)c3c(c2)OCO3)[C@H](C(=O)O)[C@H]1CC(C)(C)CCC", "test": "cell-free assay, competition with immobilised ligand", "setting": "1 µM", "remaining binding [%]": 100}
{"Compound": "CN(C)c1nccc(-c2cnn3ncccc23)n1", "test": "binding", "setting": "1 µM", "remaining binding [%]": 100}
{"Compound": "COc1cnc(Nc2cccc(S(N)(=O)=O)c2)nc1N1CCN(c2ccccc2)C(=O)C1", "test": "binding, competition with immobilised ligand", "setting": "1 µM", "remaining binding [%]": 100}
{"Compound": "CN(CCCC(F)(F)F)c1nccc(-c2cnn3ncccc23)n1", "test": "binding", "setting": "1 µM", "remaining binding [%]": 85}
{"Compound": "CC(C)(O)c1cncc(-c2nc3ccc(F)cc3n2C2CC2)c1", "test": "cell-free assay, competition with immobilised ligand", "setting": "1 µM", "remaining binding [%]": 100}
{"Compound": "C[C@@H]1CCN(c2nccc(-c3cnn4ncccc34)n2)C1", "test": "binding", "setting": "1 µM", "remaining binding [%]": 100}
{"Compound": "CN(C)c1ncnc(-c2ccc3nc(Nc4cc(CN5CCN(C(=O)CC(F)(F)F)CC5)ccn4)[nH]c3c2)c1Cl", "test": "cell-free assay, competition with immobilised ligand", "setting": "1 µM", "remaining binding [%]": 92}
{"Compound": "COc1ncc2cc3ccccc3nc2c1C#N", "test": "cell-free assay, competition with immobilised ligand", "setting": "5 µM", "remaining binding [%]": 100}
{"Compound": "COc1ccc2c(c1)O[C@@H](c1ccc(OC)c(OC)c1)C[C@H]2NC(=O)C1(c2ccc3c(c2)OC(F)(F)O3)CC1", "test": "cell-free assay, competition with immobilised ligand", "setting": "1 µM", "remaining binding [%]": 98}
{"Compound": "O=C(c1ccc(Nc2ncc(Cl)c(-c3cc4ccccc4s3)n2)cc1)N1CCC(N2CCCC2)CC1", "test": "binding, competition with immobilised ligand", "setting": "1 µM", "remaining binding [%]": 0.9}
{"Compound": "O=C(N1CCS(=O)(=O)CC1)N1C[C@H](c2ccc(OC(F)(F)F)cc2)C[C@H](c2nc(C3CC3)no2)C1", "test": "cell-free assay, competition with immobilised ligand", "setting": "1 µM", "remaining binding [%]": 100}
{"Compound": "Cc1cnc(Nc2ccc(C(=O)N3CCC(N4CCCC4)CC3)cc2)nc1-c1cc2ccccc2s1", "test": "binding, competition with immobilised ligand", "setting": "1 µM", "remaining binding [%]": 0.5}
